# Tests used:
# Format in all cases: functional
# [1] = Cytotoxicity against human Hs 578T cells assessed as cell growth at 10 uM; conditions: read-out: Activity
# How it was run: (§1)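 Single-dose NCI-60 screen at 10 µM. Cells were grown in RPMI 1640 with 5% FBS and 2 mM L-glutamine, then treated for 48 h at 37 °C. Protein was measured by SRB staining with absorbance at 515 nm. Percentage growth was recorded, and inhibition percentage was calculated as 100 minus growth percentage.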
# SK-MEL-5 = assay: Cytotoxicity against human SK-MEL-5 cells assessed as cell growth at 10 uM; conditions: read-out: Activity
# How it was run: (§2)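 NCI-60 screen: cells grown in RPMI 1640 with 5% FBS and 2 mM L-glutamine, plated at 5000–40,000 cells/well according to doubling time, and preincubated 24 h at 37 °C, 5% CO2. The single 10 µM dose (DMSO stock) was added, then incubated 48 h. Cells were TCA-fixed and stained with 0.4% SRB, read at 515 nm, and growth % calculated against time-zero and control plates.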
# NCI/ADR-RES = assay: Cytotoxicity against human NCI/ADR-RES cells assessed as cell growth at 10 uM; conditions: read-out: Activity; how it was run: as §2
# HCC 2998 = assay: Cytotoxicity against human HCC2998 cells assessed as cell growth at 10 uM; conditions: read-out: Activity; how it was run: as §1
# MCF7 = assay: Cytotoxicity against human MCF7 cells assessed as cell growth at 10 uM; conditions: read-out: Activity; how it was run: as §2
# NCI-H322M = assay: Cytotoxicity against human NCI-H322M cells assessed as cell growth at 10 uM; conditions: read-out: Activity; how it was run: as §2
# SF-539 = assay: Cytotoxicity against human SF539 cells assessed as cell growth at 10 uM; conditions: read-out: Activity; how it was run: as §2
# MDA-MB-435 = assay: Cytotoxicity against human MDA-MB-435 cells assessed as cell growth at 10 uM; conditions: read-out: Activity; how it was run: as §2
# T47D = assay: Cytotoxicity against human T47D cells assessed as cell growth at 10 uM; conditions: read-out: Activity; how it was run: as §2
# [2] = Growth inhibition of human NCI60 cells at 10 uM after 48 hrs by sulforhodamine B assay relative to control; conditions: NCI60, 48 h, read-out: GI
# How it was run: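 Single-dose NCI screen at 10 µM across the 60-line panel, 48 h exposure at 37 °C after a 24 h preincubation. Adherent cells were fixed with cold TCA and stained with 0.4% SRB, and absorbance was read at 515 nm. Inhibition % was taken as 100 minus growth %, and the mean across all lines was reported.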
# OVCAR-8 = assay: Cytotoxicity against human OVCAR8 cells assessed as cell growth at 10 uM; conditions: read-out: Activity; how it was run: as §2
# KM12 = assay: Cytotoxicity against human KM12 cells assessed as cell growth at 10 uM; conditions: read-out: Activity; how it was run: as §2
# NCI-H226 = assay: Cytotoxicity against human NCI-H226 cells assessed as cell growth at 10 uM; conditions: read-out: Activity; how it was run: as §2
# [3] = Cytotoxicity against human […] cells assessed as cell growth at 10 uM; conditions: read-out: Activity; how it was run: as §2
# UACC-62 = assay: Cytotoxicity against human UACC62 cells assessed as cell growth at 10 uM; conditions: read-out: Activity; how it was run: as §2
# SR = assay: Cytotoxicity against human SR cells assessed as cell growth at 10 uM; conditions: read-out: Activity; how it was run: as §2
# SN12C = assay: Cytotoxicity against human SN12C cells assessed as cell growth at 10 uM; conditions: read-out: Activity; how it was run: as §2
# BT-549 = assay: Cytotoxicity against human BT549 cells assessed as cell growth at 10 uM; conditions: read-out: Activity; how it was run: as §1
# U-251 = assay: Cytotoxicity against human U251 cells assessed as cell growth at 10 uM; conditions: read-out: Activity; how it was run: as §2
# SW-620 = assay: Cytotoxicity against human SW620 cells assessed as cell growth at 10 uM; conditions: read-out: Activity; how it was run: as §2
# MDA-MB-231 = assay: Cytotoxicity against human MDA-MB-231 cells assessed as cell growth at 10 uM; conditions: read-out: Activity; how it was run: as §2
# NCI-H460 = assay: Cytotoxicity against human NCI-H460 cells assessed as cell growth at 10 uM; conditions: read-out: Activity; how it was run: as §2
# SK-MEL-28 = assay: Cytotoxicity against human SK-MEL-28 cells assessed as cell growth at 10 uM; conditions: read-out: Activity; how it was run: as §2
# PC-3 = assay: Cytotoxicity against human PC3 cells assessed as cell growth at 10 uM; conditions: read-out: Activity; how it was run: as §2
# CAKI-1 = assay: Cytotoxicity against human Caki1 cells assessed as cell growth at 10 uM; conditions: read-out: Activity; how it was run: as §1
# NCI-H522 = assay: Cytotoxicity against human NCI-H522 cells assessed as cell growth at 10 uM; conditions: read-out: Activity; how it was run: as §2
# OVCAR-4 = assay: Cytotoxicity against human OVCAR4 cells assessed as cell growth at 10 uM; conditions: read-out: Activity; how it was run: as §2
# SNB-75 = assay: Cytotoxicity against human SNB75 cells assessed as cell growth at 10 uM; conditions: read-out: Activity; how it was run: as §2
# HL-60(TB) = assay: Cytotoxicity against human HL-60(TB) cells assessed as cell growth at 10 uM; conditions: read-out: Activity
# How it was run: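 NCI 60-cell panel screen at a single concentration of 10 µM. Cells are grown in RPMI 1640 with 5% FBS and 2 mM L-glutamine and read by SRB protein staining at 515 nm. Percent growth is measured relative to time-zero and untreated controls; inhibition % is 100 minus growth %.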
# MOLT-4 = assay: Cytotoxicity against human MOLT4 cells assessed as cell growth at 10 uM; conditions: read-out: Activity; how it was run: as §2
smiles,measurement,setting,value
Cc1cc(O)cc(-c2nn(CC#N)cc2-c2ccnc(-c3ccc(C#N)cc3)c2)c1,growth at 10 µM,[1],103%
same,growth at 10 µM,SK-MEL-5,58.4%
same,growth at 10 µM,NCI/ADR-RES,77.7%
same,growth at 10 µM,HCC 2998,92%
same,growth at 10 µM,MCF7,34.4%
same,growth at 10 µM,NCI-H322M,97.4%
same,growth at 10 µM,SF-539,76%
same,growth at 10 µM,MDA-MB-435,88.3%
same,growth at 10 µM,T47D,29.2%
same,inhibition of growth at 10 µM,[2],20.8%
same,growth at 10 µM,OVCAR-8,72.9%
same,growth at 10 µM,KM12,95.6%
same,growth at 10 µM,NCI-H226,79.8%
same,growth at 10 µM,[3],70.2%
same,growth at 10 µM,UACC-62,62.3%
same,growth at 10 µM,SR,88.5%
same,growth at 10 µM,SN12C,73.5%
same,growth at 10 µM,BT-549,84.8%
same,growth at 10 µM,U-251,91.5%
same,growth at 10 µM,SW-620,119%
same,growth at 10 µM,MDA-MB-231,67%
same,growth at 10 µM,NCI-H460,104%
same,growth at 10 µM,SK-MEL-28,88.3%
same,growth at 10 µM,PC-3,95.5%
same,growth at 10 µM,CAKI-1,84.3%
same,growth at 10 µM,NCI-H522,60.7%
same,growth at 10 µM,OVCAR-4,79.5%
same,growth at 10 µM,SNB-75,46.3%
same,growth at 10 µM,HL-60(TB),56.2%
same,growth at 10 µM,MOLT-4,54.6%

# From ChEMBL document CHEMBL1165950, “Design and synthesis of new potent anticancer pyrazoles with high FLT3 kinase inhibitory selectivity” (Bioorg Med Chem, 2010)
